Legend:
SF-268 = assay: Growth inhibition of human SF268 cells assessed as cell growth at 10 uM after 48 hrs by sulforhodamine B assay; type: functional; settings: SF-268, 48 h, read-out: Activity
CCRF-CEM = assay: Growth inhibition of human CCRF-CEM cells after 48 hrs by sulforhodamine B assay; type: functional, cell-based
Procedure, shortened: (§1)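 NCI 60-cell-line panel grown in RPMI-type medium with 5% fetal calf serum and 2 mM L-glutamine. Cells preincubated 24 h, then exposed continuously for 48 h to compound in DMSO at 10^-4 to 10^-8 M (five 10-fold levels). Growth read by SRB protein stain. GI50 is the concentration giving a 50% reduction in net protein increase relative to control cells.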

PC-3 = assay: Growth inhibition of human PC3 cells after 48 hrs by sulforhodamine B assay; type: functional; settings: PC-3, 48 h
Procedure, shortened: (§2)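 NCI 60-cell-line panel. Cells were grown in medium with 5% fetal calf serum and 2 mM L-glutamine, then preincubated 24 h in plates. Compounds were added from DMSO at five 10-fold concentrations from 100 to 0.01 µM and left on cells continuously for 48 h. Cell growth was read by sulforhodamine B protein stain. GI50 is the concentration that halves net protein increase relative to control cells.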

UO-31 = assay: Growth inhibition of human UO31 cells assessed as cell growth at 10 uM after 48 hrs by sulforhodamine B assay; type: functional; settings: UO-31, 48 h, read-out: Activity
Procedure, shortened: (§3)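 Single-dose NCI screen. Tumor lines were cultured in medium with 5% fetal calf serum and 2 mM L-glutamine, preincubated 24 h, then given compound in DMSO. After 48 h continuous exposure, cell growth was estimated by sulforhodamine B protein assay.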

Malme-3M = assay: Growth inhibition of human MALME-3M cells after 48 hrs by sulforhodamine B assay; type: functional; procedure, shortened: as §1
NCI-H226 = assay: Growth inhibition of human NCI-H226 cells assessed as cell growth at 10 uM after 48 hrs by sulforhodamine B assay; type: functional; settings: NCI-H226, 48 h, read-out: Activity
COLO 205 = assay: Growth inhibition of human COLO205 cells after 48 hrs by sulforhodamine B assay; type: functional; settings: COLO 205, 48 h; procedure, shortened: as §1
NCI-H460 = assay: Growth inhibition of human NCI-H460 cells after 48 hrs by sulforhodamine B assay; type: functional; settings: NCI-H460, 48 h; procedure, shortened: as §2
RPMI-8226 = assay: Growth inhibition of human RPMI8226 cells after 48 hrs by sulforhodamine B assay; type: functional; settings: RPMI-8226, 48 h; procedure, shortened: as §2
BT-549 = assay: Growth inhibition of human BT549 cells assessed as cell growth at 10 uM after 48 hrs by sulforhodamine B assay; type: functional; settings: BT-549, 48 h, read-out: Activity
RXF 393 = assay: Growth inhibition of human RXF393 cells after 48 hrs by sulforhodamine B assay; type: functional; settings: RXF 393, 48 h; procedure, shortened: as §2
SK-MEL-2 = assay: Growth inhibition of human SK-MEL-2 cells assessed as cell growth at 10 uM after 48 hrs by sulforhodamine B assay; type: functional; settings: SK-MEL-2, 48 h, read-out: Activity
HT-29 = assay: Growth inhibition of human HT-29 cells assessed as cell growth at 10 uM after 48 hrs by sulforhodamine B assay; type: functional; settings: HT-29, 48 h, read-out: Activity
HOP-62 = assay: Growth inhibition of human HOP62 cells after 48 hrs by sulforhodamine B assay; type: functional; settings: HOP-62, 48 h; procedure, shortened: as §1
NCI-H522 = assay: Growth inhibition of human NCI-H522 cells assessed as cell growth at 10 uM after 48 hrs by sulforhodamine B assay; type: functional; settings: NCI-H522, 48 h, read-out: Activity
[1] = Growth inhibition of human NCI-ADR-RES cells after 48 hrs by sulforhodamine B assay; type: functional; procedure, shortened: as §2
OVCAR-5 = assay: Growth inhibition of human OVCAR5 cells assessed as cell growth at 10 uM after 48 hrs by sulforhodamine B assay; type: functional; settings: OVCAR-5, 48 h, read-out: Activity
[2] = Growth inhibition of human HCC2998 cells assessed as cell growth at 10 uM after 48 hrs by sulforhodamine B assay; type: functional; settings: HCC 2998, 48 h, read-out: Activity
SR = assay: Growth inhibition of human SR cells assessed as cell growth at 10 uM after 48 hrs by sulforhodamine B assay; type: functional; settings: read-out: Activity; procedure, shortened: as §3
KM12 = assay: Growth inhibition of human KM12 cells assessed as cell growth at 10 uM after 48 hrs by sulforhodamine B assay; type: functional; settings: KM12, 48 h, read-out: Activity
SW-620 = assay: Growth inhibition of human SW620 cells after 48 hrs by sulforhodamine B assay; type: functional; settings: SW-620, 48 h
Procedure, shortened: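 NCI 60-line panel. Cells were grown in medium with 5% fetal calf serum and 2 mM L-glutamine and preincubated 24 h in plates. Compound in DMSO was added at 10^-4 to 10^-8 M (five 10-fold levels), with continuous exposure for 48 h. Growth was read by SRB protein staining. GI50 is the concentration giving 50% reduction in net protein increase versus control cells.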

TK-10 = assay: Growth inhibition of human TK10 cells assessed as cell growth at 10 uM after 48 hrs by sulforhodamine B assay; type: functional; settings: TK-10, 48 h, read-out: Activity; procedure, shortened: as §3
MDA-MB-468 [3] = assay: Growth inhibition of human MDA-MB-468 cells assessed as cell growth at 10 uM after 48 hrs by sulforhodamine B assay; type: functional; settings: MDA-MB-468, 48 h, read-out: Activity
[4] = Growth inhibition of human HCC2998 cells after 48 hrs by sulforhodamine B assay; type: functional; settings: HCC 2998, 48 h; procedure, shortened: as §1
SF-539 = assay: Growth inhibition of human SF539 cells after 48 hrs by sulforhodamine B assay; type: functional; settings: SF-539, 48 h; procedure, shortened: as §2
SN12C = assay: Growth inhibition of human SN12C cells after 48 hrs by sulforhodamine B assay; type: functional
Procedure, shortened: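 Part of the NCI 60-cell-line panel. Cells were grown in 1640 medium with 5% fetal calf serum and 2 mM L-glutamine, then preincubated 24 h before compound was added. Compounds in DMSO were tested at five concentrations (100, 10, 1, 0.1, 0.01 µM) with 48 h continuous exposure. Read-out was SRB protein staining; GI50 is the concentration halving the net protein increase versus control.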

A549 = assay: Growth inhibition of human A549/ATCC cells after 48 hrs by sulforhodamine B assay; type: functional; settings: A549, 48 h; procedure, shortened: as §1
MDA-MB-468 [5] = assay: Growth inhibition of human MDA-MB-468 cells after 48 hrs by sulforhodamine B assay; type: functional; settings: MDA-MB-468, 48 h; procedure, shortened: as §2
[6] = read-out: LC50 (the source's name)

CCc1ccc(C2=NN(c3ccc(S(C)(=O)=O)cc3)C(=O)CC2)cc1
growth at 10 µM (SF-268): 42.8% | GI50 (CCRF-CEM): 2.31 µM | TGI (CCRF-CEM): > 100 µM | CC50 (CCRF-CEM; [6]): > 100 µM | GI50 (PC-3): 2.76 µM | LC50 (PC-3): > 100 µM | TGI (PC-3): > 100 µM | growth at 10 µM (UO-31): 33.3% | GI50 (Malme-3M): 6.8 µM | TGI (Malme-3M): > 67.6 µM | CC50 (Malme-3M; [6]): > 100 µM | growth at 10 µM (NCI-H226): 69.1% | GI50 (COLO 205): 1.02 µM | TGI (COLO 205): 12.6 µM | CC50 (COLO 205; [6]): 83.8 µM | GI50 (NCI-H460): 0.82 µM | TGI (NCI-H460): 36.9 µM | CC50 (NCI-H460; [6]): > 100 µM | GI50 (RPMI-8226): 0.42 µM | TGI (RPMI-8226): > 100 µM | CC50 (RPMI-8226; [6]): > 100 µM | growth at 10 µM (BT-549): 21.9% | GI50 (RXF 393): 2.04 µM | LC50 (50% lethal concentration) (RXF 393): > 100 µM | TGI (RXF 393): 19.8 µM | growth at 10 µM (SK-MEL-2): 36.9% | growth at 10 µM (HT-29): 11.5% | GI50 (HOP-62): 4.3 µM | TGI (HOP-62): > 100 µM | CC50 (HOP-62; [6]): > 100 µM | growth at 10 µM (NCI-H522): -1.27% | GI50 [1]: 0.4 µM | LC50 [1]: > 100 µM | TGI [1]: 3.34 µM | growth at 10 µM (OVCAR-5): 48.7% | growth at 10 µM [2]: 46.6% | growth at 10 µM (SR): 4.42% | growth at 10 µM (KM12): 17.3% | GI50 (SW-620): 43.1 µM | TGI (SW-620): > 100 µM | CC50 (SW-620; [6]): > 100 µM | growth at 10 µM (TK-10): 71.1% | growth at 10 µM (MDA-MB-468 [3]): 50.7% | GI50 [4]: 5.27 µM | TGI [4]: 53.4 µM | CC50 [4, 6]: > 100 µM | GI50 (SF-539): 2.35 µM | TGI (SF-539): 18.9 µM | CC50 (SF-539; [6]): > 100 µM | GI50 (SN12C): 4.81 µM | LC50 (SN12C): > 100 µM | TGI (SN12C): > 100 µM | GI50 (A549): 0.91 µM | TGI (A549): > 100 µM | CC50 (A549; [6]): > 100 µM | GI50 (MDA-MB-468 [5]): 3.75 µM | LC50 (concentration killing 50% of cells) (MDA-MB-468 [5]): > 100 µM | TGI (MDA-MB-468 [5]): 31.2 µM

O=c1[nH]cc(F)c(=O)[nH]1 [FLUOROURACIL]
GI50 (CCRF-CEM): 9.79 µM | GI50 (PC-3): 2.36 µM | GI50 (Malme-3M): 0.05 µM | GI50 (COLO 205): 0.15 µM | GI50 (NCI-H460): 0.05 µM | GI50 (RPMI-8226): 0.04 µM | GI50 (RXF 393): 2.61 µM | GI50 (HOP-62): 0.39 µM | GI50 [1]: 0.31 µM | GI50 (SW-620): 0.92 µM | GI50 [4]: 0.05 µM | GI50 (SF-539): 0.06 µM | GI50 (SN12C): 0.49 µM | GI50 (A549): 0.18 µM
